According to ChEMBL document CHEMBL1132562, “Ajoene is an inhibitor and subversive substrate of human glutathione reductase and Trypanosoma cruzi trypanothione reductase: crystallographic, kinetic, and spectroscopic studies” (J Med Chem, 1999):
The source made the active and inactive calls. The rule behind the calls is not given here.

Key:
[1] = target: Trypanothione reductase (Trypanosoma cruzi) (UniProt P28593); assay: kcat/Km value determined against Trypanothione reductase (TR) by oxidation of NADPH
Outline: (§1)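 T. cruzi trypanothione reductase, recombinant, with NADPH and ajoene as substrate in TR assay buffer (40 mM Hepes, 1 mM EDTA, pH 7.5) at 25 °C. NADPH oxidation followed as absorbance decrease at 340 nm. Controls held only NADPH and enzyme, giving the intrinsic oxidase activity.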

[2] = target: T1, Glutathione reductase, mitochondrial (Homo sapiens) (UniProt P00390); assay: Percent inhibition of 0.3 uM (E)-ajoene in the absence of NADPH for 15 min at 37 C; NI=No Inhibition
T1 sequence (whole entry): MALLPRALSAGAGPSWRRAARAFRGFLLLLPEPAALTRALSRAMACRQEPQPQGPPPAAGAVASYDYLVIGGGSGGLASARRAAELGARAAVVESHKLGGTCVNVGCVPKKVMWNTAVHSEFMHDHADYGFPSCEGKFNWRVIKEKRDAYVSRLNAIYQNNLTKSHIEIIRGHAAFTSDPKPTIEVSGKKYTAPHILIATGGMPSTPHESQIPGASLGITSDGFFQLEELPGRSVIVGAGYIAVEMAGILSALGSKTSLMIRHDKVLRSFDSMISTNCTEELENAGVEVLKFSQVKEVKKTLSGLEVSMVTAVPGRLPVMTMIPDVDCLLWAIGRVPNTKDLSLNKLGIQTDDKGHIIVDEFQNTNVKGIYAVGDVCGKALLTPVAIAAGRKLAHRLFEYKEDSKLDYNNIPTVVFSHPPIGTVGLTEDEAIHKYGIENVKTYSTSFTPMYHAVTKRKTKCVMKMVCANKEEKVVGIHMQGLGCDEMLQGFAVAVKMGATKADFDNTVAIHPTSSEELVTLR
Outline: (§2)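 GR (0.4–1.0 U in 200 μL; 0.3 μM) incubated at 37 °C in GR assay buffer, pH 6.9, with 200 μM NADPH (or without) and 12.5–200 μM ajoene. Ethanol replaced inhibitor in controls. 2-μL aliquots taken over time were assayed for remaining activity in a standard GR assay: 100 μM NADPH, 1 mM GSSG, 340 nm, 25 °C.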

[3] = target: T1, Glutathione reductase, mitochondrial (Homo sapiens); assay: kcat/Km value determined against human Glutathione reductase (GR) by oxidation of NADPH
Outline: (§3)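 Recombinant human glutathione reductase in GR assay buffer (phosphate, 200 mM KCl, 1 mM EDTA, pH 6.9) at 25 °C with 150 μM NADPH and ajoene or DATS as substrate. NADPH consumption read at 340 nm. Where GSH is present, it is added to the mixture. Controls held NADPH and enzyme only (intrinsic oxidase activity).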

[4] = target: T1, Glutathione reductase, mitochondrial (Homo sapiens); assay: kcat/Km value determined against human Glutathione reductase (GR); outline: as §3
[5] = target: T1, Glutathione reductase, mitochondrial (Homo sapiens); assay: Kcat value determined against human Glutathione reductase (GR) by oxidation of NADPH; outline: as §3
[6] = target: T1, Glutathione reductase, mitochondrial (Homo sapiens); assay: Kcat value determined against human Glutathione reductase (GR) by reduction of cytochrome c in the presence of GSH
Outline: (§4)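 1–2 U human GR preincubated 2 min at 25 °C with 200 μM NADPH and 25 μM horse heart cytochrome c in assay buffer, pH 7.5. Reaction started with 200 μM ajoene or DATS. Cytochrome c reduction followed at 550 nm (ε 19.1 mM⁻¹ cm⁻¹). Controls without enzyme. Superoxide tested by adding superoxide dismutase.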

[7] = target: Trypanothione reductase (Trypanosoma cruzi) (UniProt P28593); assay: Percent inhibition of Trypanothione reductase (TR) with 200 uM (E)-ajoene in the presence of NADPH at 37 C
Outline: (§5)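 T. cruzi TR (0.4–1.0 U in 200 μL) incubated at 37 °C with 200 μM NADPH and 200 μM ajoene for up to 60 min. Aliquots assayed for residual activity: 100 μM NADPH, 120 μM trypanothione disulfide, Hepes pH 7.5, 340 nm decrease.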

[8] = target: T1, Glutathione reductase, mitochondrial (Homo sapiens); assay: Kcat value determined against human Glutathione reductase (GR) by reduction of cytochrome c; outline: as §4
[9] = target: T1, Glutathione reductase, mitochondrial (Homo sapiens); assay: Kcat value determined against human Glutathione reductase (GR) by oxidation of NADPH in the presence of GSH; outline: as §3
[10] = target: Trypanothione reductase (Trypanosoma cruzi) (UniProt P28593); assay: Kcat value determined against Trypanothione reductase (TR) by oxidation of NADPH; outline: as §1
[11] = target: T1, Glutathione reductase, mitochondrial (Homo sapiens); assay: Percent inhibition of 0.3 uM (E)-ajoene in the presence of NADPH for 15 min at 37 C; outline: as §2
[12] = target: Trypanothione reductase (Trypanosoma cruzi) (UniProt P28593); assay: kcat/Km value determined against Trypanothione reductase (TR); outline: as §1
[13] = target: Trypanothione reductase (Trypanosoma cruzi) (UniProt P28593); assay: Percent inhibition of Trypanothione reductase (TR) with 200 uM (Z)-ajoene in the presence of NADPH at 37 C; outline: as §5
[14] = target: T1, Glutathione reductase, mitochondrial (Homo sapiens); assay: Percent inhibition of 0.3 uM (Z)-ajoene in the absence of NADPH for 15 min at 37 C; NI=No Inhibition; outline: as §2
[15] = target: T1, Glutathione reductase, mitochondrial (Homo sapiens); assay: Percent inhibition of 0.3 uM (Z)-ajoene in the presence of NADPH for 15 min at 37 C; outline: as §2

Sequence of Trypanothione reductase (Trypanosoma cruzi) (P28593 whole entry, looked up): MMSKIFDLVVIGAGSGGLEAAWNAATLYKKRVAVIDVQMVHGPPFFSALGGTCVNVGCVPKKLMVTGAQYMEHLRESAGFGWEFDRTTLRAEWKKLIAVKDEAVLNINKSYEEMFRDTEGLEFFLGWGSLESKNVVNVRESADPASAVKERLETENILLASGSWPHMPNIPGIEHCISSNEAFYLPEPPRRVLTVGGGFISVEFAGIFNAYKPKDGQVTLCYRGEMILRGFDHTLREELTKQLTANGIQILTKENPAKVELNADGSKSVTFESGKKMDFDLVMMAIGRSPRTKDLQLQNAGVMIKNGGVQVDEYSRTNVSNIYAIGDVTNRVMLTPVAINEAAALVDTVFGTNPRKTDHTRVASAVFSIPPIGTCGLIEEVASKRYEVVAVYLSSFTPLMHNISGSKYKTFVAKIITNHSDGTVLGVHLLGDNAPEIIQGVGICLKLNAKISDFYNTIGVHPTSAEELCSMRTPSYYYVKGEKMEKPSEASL

Row | Compound | k cat/Km [1] [M⁻¹ s⁻¹] | inhibition [2] | k cat/Km [3] [M⁻¹ s⁻¹] | k cat/Km [4] [M⁻¹ s⁻¹] | k cat [5] [s⁻¹] | k cat [6] [s⁻¹] | inhibition [7] [%] | k cat [8] [s⁻¹] | k cat [9] [s⁻¹] | k cat [10] [s⁻¹] | inhibition [11] [%] | k cat/Km [12] [M⁻¹ s⁻¹] | inhibition [13] [%] | inhibition [14] | inhibition [15] [%]
1 | C=CCSS/C=C/C[S+]([O-])CC=C (centres undefined) | 335 | inactive | 425 | 680 | 0.34 | 0.32 | 50 | 0.1 | 1.47 | 0.67 | 50 | 340 |  |  | 
2 | C=CCSS/C=C\C[S+]([O-])CC=C (centres undefined) | 335 |  | 6840 | 6800 | 2.6 |  |  | 0.06 |  | 0.67 |  | 340 | 40 | inactive | 50
3 | C=CCSSSCC=C |  |  | 1000 |  | 0.16 |  |  |  |  |  |  |  |  |  | 
